These results are taken from ChEMBL document CHEMBL1142410, “Stagonolides B-F, nonenolides produced by Stagonospora cirsii, a potential mycoherbicide of Cirsium arvense” (J Nat Prod, 2008).

Format in all cases: functional
Assay [1] relates to Cirsium arvense. Kind of assay: Phytotoxicity against Cirsium arvense at 1 mg/ml by leaf disk puncture assay. In a few lines:
(§1)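 Leaf disks wounded centrally with a needle, kept on moistened filter paper in closed boxes. Compound dissolved in MeOH, diluted with distilled water to 1 mg/mL final (2% v/v MeOH; MeOH-only control); 10 μL drop applied at the wound. Incubated 48 h under cycles of 8 h dark at 20 °C and 16 h light at 24 °C; necrotic area then measured.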

The test system of assay [2] is Sonchus arvensis. Kind of assay: Phytotoxicity against Sonchus arvensis at 1 mg/ml by leaf disk puncture assay. Put shortly:
as §1

The subject of assay [3] is Colpoda steinii. The assay is described as follows: Phytotoxicity against Colpoda stenii at 0.05 mg/ml after 3 hrs. Conditions: Colpoda steini, in the assay text read “Zootoxicity” for “Phytotoxicity”. Put shortly:
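Dried Colpoda steinii culture (~5000 cells per mL) revived in Lozina-Lozinskogo medium, 24 h at 25 °C. Compound in 4% EtOH mixed 1:1 v/v with the suspension, 0.05 mg/mL final; 4% EtOH control. Immobile cells (%) counted over 3–180 min. Full immobilisation within 3 min scored as strong toxicity; loss of motility at ≥180 min scored as medium.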

As to `CCC[C@H]1OC(=O)CCC/C=C/C(=O)[C@@H]1O`, the Activity entry was “Toxic” in assay [1], “Toxic” in assay [2] and “Not toxic” in assay [3].
Regarding `C[C@@H]1CC[C@@H](O)/C=C/C=C\C(=O)O1`, the Activity entry in assay [1] and in assay [2] was “Not toxic” in each case.
Turning to `C[C@@H]1C[C@H](O)/C=C/[C@@H](O)CCC(=O)O1`, the Activity result in assay [1], in assay [2] and in assay [3] was “Not toxic” in each case.
As to `C[C@@H]1C/C=C/[C@@H](O)CCCC(=O)O1`, the Activity result in assay [1] and in assay [2] was “Not toxic” throughout.
On to `CCC[C@H]1OC(=O)CC[C@@H](O)/C=C/[C@H](O)[C@@H]1O`, for which the Activity result in assay [1] and in assay [2] was “Not toxic” throughout.
With `C[C@@H]1OC(=O)CC[C@H](O)/C=C/[C@@H]2O[C@H]12`, the Activity result in assay [1] and in assay [2] was “Not toxic” throughout.
